Laboratory results reported in ChEMBL document CHEMBL1949593, “Stilbene-chalcone hybrids: design, synthesis, and evaluation as a new class of antimalarial scaffolds that trigger cell death through stage specific apoptosis” (J Med Chem, 2012).
The source made the active and inactive calls. The calls are words filed in the database; no cut-off is given here.

Legend:
Plasmodium falciparum [1] = experiment: Growth inhibition of ring stage chloroquine-sensitive Plasmodium falciparum 3D7 at 10 uM treated for 48 hrs following washout incubated for 48 hrs in drug free medium by Giemsa staining; assay type: functional, organism-based
Outline: (§1)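 Highly synchronized 3D7 cultures were exposed by stage: rings 48 h, trophozoites 24 h, schizonts 8 h. After a media wash, cultures grew 48 h in drug-free complete RPMI, in triplicate. Giemsa smears were read by counting 3000 cells per stage; pycnotic parasites were scored nonviable. Inhibition is percent of drug-free control.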

Plasmodium falciparum [2] = experiment: Growth inhibition of chloroquine-sensitive Plasmodium falciparum 3D7 schizonts at 10 uM treated for 8 hrs following washout incubated for 48 hrs in drug free medium by Giemsa staining; assay type: functional, organism-based; outline: as §1
Plasmodium falciparum [3] = experiment: Induction of apoptosis in chloroquine-sensitive Plasmodium falciparum 3D7 trophozoites assessed as nuclear condensation at 10 uM at 18 hrs by Giemsa staining; assay type: functional, organism-based
[4] = Resistance index, ratio of IC50 for ring stage chloroquine-resistant Plasmodium falciparum INDO to IC50 for ring stage chloroquine-sensitive Plasmodium falciparum 3D7; assay type: functional
Plasmodium falciparum [5] = experiment: Growth inhibition of chloroquine-sensitive Plasmodium falciparum 3D7 trophozoites at 10 uM treated for 24 hrs following washout incubated for 48 hrs in drug free medium by SYBR green 1-based fluorescence assay; assay type: functional, organism-based
Outline: (§2)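 Stage-specific exposure of synchronized 3D7: rings 48 h, trophozoites 24 h, schizonts 8 h. Drug was removed by media wash and cultures grew 48 h drug-free, in a separate triplicate set. Growth was read by SYBR Green I fluorescence and expressed as percent inhibition relative to drug-free control.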

Plasmodium falciparum [6] = experiment: Induction of apoptosis in chloroquine-sensitive Plasmodium falciparum 3D7 trophozoites assessed as chromatin fragmentation at 10 uM at 18 hrs by Hoechst 33342 staining; assay type: functional, organism-based
Outline: (§3)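 3D7 trophozoite cultures were treated 18 or 24 h, and ring cultures 24, 42 or 48 h. Parasites were stained with Hoechst 33342 for 10 min at room temperature, washed with PBS, and smeared. Condensed or fragmented chromatin (blue, 460 nm) was viewed by fluorescence microscopy.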

Plasmodium falciparum [7] = experiment: Induction of apoptosis in chloroquine-sensitive Plasmodium falciparum 3D7 trophozoites assessed as chromatin condensation at 10 uM at 18 hrs by Hoechst 33342 staining; assay type: functional, organism-based; outline: as §3
Plasmodium falciparum [8] = experiment: Antimalarial activity against chloroquine-sensitive Plasmodium falciparum 3D7 assessed as merozoites egress at 10 uM treated for 8 hrs followed by washout measured after 48 hrs by Giemsa staining; assay type: functional, organism-based
Outline: (§4)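 Highly synchronized 3D7 schizonts were exposed to drug for 8 h under normal culture conditions, alongside untreated controls. After a media wash, cultures were incubated for 48 h with or without drug. Giemsa-stained thin smears were examined microscopically for parasitemia and stage, and compared with control.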

[9] = Therapeutic index, ratio of IC50 for human HeLa cells to IC50 for ring stage chloroquine-sensitive Plasmodium falciparum 3D7; assay type: cell-based; conditions: read-out: Ratio IC50
Outline: (§5)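 HeLa or L929 fibroblasts were seeded at 10^4 cells per well in RPMI with 10% FBS, left overnight, then exposed 24 h at 37 °C, 5% CO2. MTT was added for 3 h; formazan was dissolved in DMSO and read at 570 nm. IC50 came from dose–response curves. Index = IC50(mammalian)/IC50(Pf 3D7, SYBR Green assay).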

Plasmodium falciparum [10] = experiment: Antimalarial activity against ring stage chloroquine-sensitive Plasmodium falciparum 3D7 infected in human O positive erythrocytes after 48 hrs by SYBR green 1 fluorescence assay; assay type: functional, organism-based; conditions: 3D7, 48 h
Outline: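 P. falciparum 3D7 in O+ human erythrocytes in complete RPMI with Albumax at 37 °C under 5% O2/5% CO2. Culture was sorbitol-synchronized to rings and plated at 2% hematocrit, 1% parasitemia. Drug range was 0–100 μM with 0.4% final DMSO, in triplicate. After 48 h, SYBR Green I fluorescence was read (ex 497/em 520 nm). IC50 was taken by visual matching of 50% growth inhibition.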

Plasmodium falciparum [11] = experiment: Induction of internucleosomal fragmentation in chloroquine-sensitive Plasmodium falciparum 3D7 trophozoites at 10 uM at 24 hrs by Hoechst 33342 staining; assay type: functional, organism-based; outline: as §3
[12] = Resistance index, ratio of IC50 for ring stage chloroquine-resistant Plasmodium falciparum Dd2 to IC50 for ring stage chloroquine-sensitive Plasmodium falciparum 3D7; assay type: functional
Plasmodium falciparum [13] = experiment: Induction of apoptosis in ring stage chloroquine-sensitive Plasmodium falciparum 3D7 assessed as chromatin condensation at 10 uM at 18 hrs by Hoechst 33342 staining; assay type: functional, organism-based
Plasmodium falciparum [14] = experiment: Antimalarial activity against chloroquine-sensitive Plasmodium falciparum 3D7 assessed as inhibition of schizonts growth at 10 uM treated for 8 hrs followed by washout measured after 48 hrs by Giemsa staining; assay type: functional, organism-based; outline: as §4
Plasmodium falciparum [15] = experiment: Antimalarial activity against ring stage chloroquine-resistant Plasmodium falciparum Dd2 infected in human O positive erythrocytes after 48 hrs by SYBR green 1 fluorescence assay; assay type: functional, organism-based; conditions: Dd2, 48 h
Outline: (§6)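 Ring-stage cultures were sorbitol-synchronized in O+ human erythrocytes in RPMI 1640 with 0.5% Albumax, hypoxanthine and gentamicin, then plated at 2% hematocrit and 1% parasitemia. Drugs were tested at 0–100 μM (final DMSO 0.4%) in triplicate for 48 h at 37 °C under 5% O2/5% CO2/90% N2. Read-out was SYBR Green I (ex 497/em 520 nm). IC50 was read visually as 50% growth inhibition, with chloroquine as control.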

Plasmodium falciparum [16] = experiment: Reduction in parasitemia of chloroquine-sensitive Plasmodium falciparum 3D7 trophozoites at 10 uM after 48 hrs by Giemsa staining; assay type: functional, organism-based
Plasmodium falciparum [17] = experiment: Induction of apoptosis in chloroquine-sensitive Plasmodium falciparum 3D7 trophozoites assessed as disruption of mitochondrial membrane potential at 10 uM by JC-1 staining; assay type: functional, organism-based
Outline: (§7)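 3D7 ring cultures were treated 24, 42 or 48 h, and trophozoite cultures 18 or 24 h. Parasites were stained with JC-1 for 20 min at 37 °C and viewed as wet mounts by fluorescence microscopy. Red-orange aggregate signal (590 nm) indicates intact ΔΨm; green monomer signal (525 nm) indicates dissipation.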

Plasmodium falciparum [18] = experiment: Induction of internucleosomal fragmentation in ring stage chloroquine-sensitive Plasmodium falciparum 3D7 at 10 uM at 24 hrs by Hoechst 33342 staining; assay type: functional, organism-based; outline: as §3
Plasmodium falciparum [19] = experiment: Antimalarial activity against ring stage chloroquine-resistant Plasmodium falciparum INDO infected in human O positive erythrocytes after 48 hrs by SYBR green 1 fluorescence assay; assay type: functional, organism-based; outline: as §6
Plasmodium falciparum [20] = experiment: Reduction in parasitemia of ring stage chloroquine-sensitive Plasmodium falciparum 3D7 at 10 uM after 48 hrs by Giemsa staining; assay type: functional, organism-based
Plasmodium falciparum [21] = experiment: Inhibition of RBC invasion of chloroquine-sensitive Plasmodium falciparum 3D7 schizonts at 10 uM treated for 8 hrs followed by washout measured after 48 hrs by Giemsa staining; assay type: functional, organism-based; outline: as §4
Plasmodium falciparum [22] = experiment: Induction of apoptosis in ring stage chloroquine-sensitive Plasmodium falciparum 3D7 assessed as nuclear condensation at 10 uM at 24 hrs by Giemsa staining
Plasmodium falciparum [23] = experiment: Growth inhibition of chloroquine-sensitive Plasmodium falciparum 3D7 trophozoites at 10 uM treated for 24 hrs followed by washout measured after 48 hrs by Giemsa staining; assay type: functional, organism-based; outline: as §1
Plasmodium falciparum [24] = experiment: Induction of apoptosis in ring stage chloroquine-sensitive Plasmodium falciparum 3D7 assessed as disruption of mitochondrial membrane potential at 10 uM by JC-1 staining; assay type: functional, organism-based; outline: as §7
[25] = Therapeutic index, ratio of IC50 for […] cells to IC50 for ring stage chloroquine-sensitive Plasmodium falciparum 3D7; assay type: cell-based; conditions: mouse, read-out: Ratio IC50; outline: as §5
[26] = Inhibition of Plasmodium falciparum falcipain-2 using benzyloxycarbonyl-Phe-Arg-7-amino-4-methyl coumarin hydrochloride as substrate preincubated for 10 mins prior substrate addition by fluorimetric assay
Outline: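 Recombinant falcipain-2 (2 μg) was preincubated 10 min at room temperature with or without compound, in triplicate. Buffer was 100 mM sodium acetate pH 5.5 with 10 mM DTT and 1% final DMSO. Z-Phe-Arg-AMC was then added at 10 μM final. AMC release was read at ex 355/em 460 nm. IC50 was taken by visual matching of 50% inhibition.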

Plasmodium falciparum [27] = experiment: Induction of apoptosis in ring stage chloroquine-sensitive Plasmodium falciparum 3D7 assessed as chromatin fragmentation at 10 uM at 18 hrs by Hoechst 33342 staining; assay type: functional, organism-based
Plasmodium falciparum [28] = experiment: Growth inhibition of chloroquine-sensitive Plasmodium falciparum 3D7 schizonts at 10 uM treated for 8 hrs following washout incubated for 48 hrs in drug free medium by SYBR green 1-based fluorescence assay; assay type: functional, organism-based; outline: as §2
Plasmodium falciparum [29] = experiment: Growth inhibition of ring stage chloroquine-sensitive Plasmodium falciparum 3D7 at 10 uM treated for 48 hrs following washout incubated for 48 hrs in drug free medium by SYBR green 1-based fluorescence assay; assay type: functional, organism-based; outline: as §2
Plasmodium falciparum [30] = experiment: Growth inhibition of ring stage chloroquine-sensitive Plasmodium falciparum 3D7 at 10 uM treated for 24 hrs followed by washout measured after 72 hrs by Giemsa staining; assay type: functional, organism-based
Outline: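 Synchronized 3D7 ring cultures were exposed for 18, 24 or 48 h, then washed free of drug. Cultures were kept under normal conditions to 96 h total. Giemsa-stained thin smears were read by counting 3000 cells; inhibition is relative to the matching drug-free control.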

COc1cc(OC)c(OC)cc1/C=C/C(=O)c1ccc(/C=C/c2cc(OC)c(OC(C)=O)c(OC)c2)cc1
growth inhibition (GI) (Plasmodium falciparum [1]): Active | growth inhibition (GI) (Plasmodium falciparum [2]): inactive | Activity (Plasmodium falciparum [3]): Active | Ratio IC50 [4]: 0.9 | growth inhibition (GI) (Plasmodium falciparum [5]): Active | Activity (Plasmodium falciparum [6]): Active | Activity (Plasmodium falciparum [7]): Active | inhibition (Plasmodium falciparum [8]): inactive | selectivity ratio [9]: > 45.5 | IC50 (Plasmodium falciparum [10]): 2.2 µM | Activity (Plasmodium falciparum [11]): Active | Ratio IC50 [12]: 1 | Activity (Plasmodium falciparum [13]): Active | growth inhibition (GI) (Plasmodium falciparum [14]): inactive | IC50 (Plasmodium falciparum [15]): 2.2 µM | Activity (Plasmodium falciparum [16]): Active | Activity (Plasmodium falciparum [17]): Active | Activity (Plasmodium falciparum [18]): inactive | IC50 (Plasmodium falciparum [19]): 1.98 µM | Activity (Plasmodium falciparum [20]): Active | inhibition (Plasmodium falciparum [21]): inactive | Activity (Plasmodium falciparum [22]): Active | growth inhibition (GI) (Plasmodium falciparum [23]): Active | Activity (Plasmodium falciparum [24]): Active | selectivity ratio [25]: > 45.5 | IC50 [26]: 25 µM | Activity (Plasmodium falciparum [27]): Active | growth inhibition (GI) (Plasmodium falciparum [28]): inactive | growth inhibition (GI) (Plasmodium falciparum [29]): Active | growth inhibition (GI) (Plasmodium falciparum [30]): Active
